Calls of active or inactive are those of the source.
Assays:
Mu-type opioid receptor [1] = target: T1, Mu-type opioid receptor (Homo sapiens, UniProt P35372); experiment: biochemical; type: cell-based, HEK293
[2] = target: Delta-type opioid receptor (Homo sapiens) (UniProt P41143); experiment: Displacement of [3H]DADLE from human recombinant delta opioid receptor expressed in Chem-1 (RBL) cells at 100 nM incubated for 60 mins by radiometric scintillation analysis; type: cell-based
Procedure, shortened: (§1)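 δ receptor: membranes of human recombinant Chem-1 (RBL) cells with [3H]DADLE 0.5 nM. Nonspecific binding defined with 10 μM naltrexone. Incubated 60 min at room temperature. Test concentrations 0.1 and 10 μM. Bound ligand collected by rapid vacuum filtration on glass fiber filters, followed by ice-cold buffer rinses. Read-out is percent displacement.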

[3] = target: Kappa-type opioid receptor (Homo sapiens) (UniProt P41145); experiment: Displacement of [3H]U69593 from human recombinant kappa opioid receptor expressed in Chem-1 (RBL) cells at 10000 nM incubated for 60 mins by radiometric scintillation analysis; type: cell-based
Chain of Kappa-type opioid receptor (Homo sapiens) (P41145 whole entry): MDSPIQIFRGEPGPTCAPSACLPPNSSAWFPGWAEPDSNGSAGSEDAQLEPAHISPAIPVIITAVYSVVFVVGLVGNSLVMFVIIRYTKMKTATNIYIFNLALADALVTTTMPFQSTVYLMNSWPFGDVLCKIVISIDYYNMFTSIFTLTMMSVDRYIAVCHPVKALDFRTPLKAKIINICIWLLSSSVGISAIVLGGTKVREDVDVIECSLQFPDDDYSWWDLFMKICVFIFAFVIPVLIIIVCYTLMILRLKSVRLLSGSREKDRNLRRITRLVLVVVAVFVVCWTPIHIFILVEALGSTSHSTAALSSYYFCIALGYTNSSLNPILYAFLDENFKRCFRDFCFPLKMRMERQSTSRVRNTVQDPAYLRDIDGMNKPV
Procedure, shortened: (§2)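 κ receptor: human recombinant RBL cell membranes with [3H]U69,593 0.5 nM. Nonspecific binding defined with 10 μM naloxone. Incubated 60 min at room temperature. Screened at 0.1 and 10 μM. Bound fraction separated by vacuum filtration on glass fiber filters with ice-cold buffer washes. Read-out is percent displacement.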

[4] = target: Kappa-type opioid receptor (Homo sapiens) (UniProt P41145); experiment: Displacement of [3H]U69593 from human recombinant kappa opioid receptor expressed in Chem-1 (RBL) cells at 100 nM incubated for 60 mins by radiometric scintillation analysis; type: cell-based
Procedure, shortened: as §2

[5] = target: Delta-type opioid receptor (Homo sapiens) (UniProt P41143); experiment: Displacement of [3H]DADLE from human recombinant delta opioid receptor expressed in Chem-1 (RBL) cells at 10000 nM incubated for 60 mins by radiometric scintillation analysis; type: cell-based
Procedure, shortened: as §1

Mu-type opioid receptor [6] = target: T1, Mu-type opioid receptor; experiment: Displacement of [3H]DAMGO from human recombinant mu opioid receptor expressed in HEK293 cells at 100 nM incubated for 120 mins by radiometric scintillation analysis; type: cell-based
Procedure, shortened: (§3)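 Nonspecific binding defined with 10 μM naloxone. Incubation 120 min at room temperature. Compounds at 0.1 and 10 μM. Rapid vacuum filtration through presoaked glass fiber filters, rinsed with ice-cold buffer. Read-out is percent displacement.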

Mu-type opioid receptor [7] = target: T1, Mu-type opioid receptor; experiment: Displacement of [3H]DAMGO from human recombinant mu opioid receptor expressed in HEK293 cells at 10000 nM incubated for 120 mins by radiometric scintillation analysis; type: cell-based
Procedure, shortened: as §3

Rattus norvegicus [8] = experiment: Antinociceptive activity in iv dosed Sprague-Dawley rat assessed as hot plate latency compound administered as cumulative dose at 5 mins intervals by Hot-plate test; type: functional
Procedure, shortened: (§4)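 Adult female and male Sprague-Dawley rats (10 weeks, n = 6, three per sex) with right external jugular vein catheter. Vehicle 5% Tween 80 + 5% propylene glycol in sterile water, 1.0 mL/kg i.v. After baseline, vehicle then ascending cumulative doses every 5 min, then naltrexone 0.1 mg/kg i.v. Plate at 52 °C, 60 s cutoff.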

Rattus norvegicus [9] = experiment: Antinociceptive activity in iv dosed Sprague-Dawley rat assessed as hot plate latency compound administered as cumulative dose at 5 mins intervals in presence of naltrexone by Hot-plate test; type: functional, organism-based
Procedure, shortened: as §4, with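 “cutoff. Latency converted to %MPE; ED50 (95% CI) by linear regression.” for “cutoff.”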

Chain of Delta-type opioid receptor (Homo sapiens) (P41143 whole entry): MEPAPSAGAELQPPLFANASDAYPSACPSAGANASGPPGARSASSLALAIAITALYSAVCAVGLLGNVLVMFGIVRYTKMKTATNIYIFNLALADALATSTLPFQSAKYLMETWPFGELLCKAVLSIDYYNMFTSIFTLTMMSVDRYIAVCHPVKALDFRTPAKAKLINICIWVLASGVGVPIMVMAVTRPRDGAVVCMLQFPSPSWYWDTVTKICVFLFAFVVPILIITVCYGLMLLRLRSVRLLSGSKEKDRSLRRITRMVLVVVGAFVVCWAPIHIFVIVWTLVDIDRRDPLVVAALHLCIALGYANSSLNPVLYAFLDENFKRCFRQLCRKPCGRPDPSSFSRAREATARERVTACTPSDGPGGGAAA
T1 sequence (P35372 whole entry): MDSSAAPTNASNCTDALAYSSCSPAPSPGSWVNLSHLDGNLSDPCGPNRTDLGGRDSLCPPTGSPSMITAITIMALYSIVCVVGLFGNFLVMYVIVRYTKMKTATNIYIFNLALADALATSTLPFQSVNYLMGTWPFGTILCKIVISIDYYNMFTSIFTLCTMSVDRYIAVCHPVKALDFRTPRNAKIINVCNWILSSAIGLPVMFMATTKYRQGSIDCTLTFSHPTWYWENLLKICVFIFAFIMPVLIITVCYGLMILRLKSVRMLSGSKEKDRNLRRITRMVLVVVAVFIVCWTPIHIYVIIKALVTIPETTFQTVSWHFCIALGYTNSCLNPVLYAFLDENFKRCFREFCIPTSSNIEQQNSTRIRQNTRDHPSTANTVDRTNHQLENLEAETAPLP

| SMILES | Ki (Mu-type opioid receptor [1]) [nM] | Activity [2] [%] | Activity [3] [%] | Activity [4] [%] | Activity [5] [%] | Activity (Mu-type opioid receptor [6]) [%] | Activity (Mu-type opioid receptor [7]) [%] | ED50 (Rattus norvegicus [8]) [mg/kg] | Activity (Rattus norvegicus [9]) |
| --- | --- | --- | --- | --- | --- | --- | --- | --- | --- |
| C=C[C@H]1CN2CCc3c([nH]c4cccc(OC)c34)[C@@H]2C[C@@H]1/C(=C\OC)C(=O)OC | 410 | – | – | – | – | – | – | – | – |
| CC[C@@H]1CN2CC[C@@]3(C(=O)Nc4ccccc43)[C@@H]2C[C@@H]1/C(=C\OC)C(=O)OC [CORYNOXINE] | 16.4 | -3.9 | 75.3 | 3.8 | 73.8 | 80.1 | 97.8 | 6.75 | – |
| CC[C@@H]1CN2CC[C@@]3(C(=O)Nc4cccc(O)c43)[C@H]2C[C@@H]1/C(=C\OC)C(=O)OC | 789 | 0 | 37.3 | 0.1 | 27.1 | 13.1 | 83.3 | – | – |
| CC[C@@H]1CN2CC[C@]3(C(=O)Nc4cccc(OC)c43)[C@@H]2C[C@@H]1/C(=C\OC)C(=O)OC | 1720 | 10.4 | 23 | 5 | 87.1 | 7.3 | 66.5 | – | – |
| CC[C@@H]1C[N+]2([O-])CCc3c([nH]c4cccc(OC)c34)[C@H]2C[C@@H]1/C(=C\OC)C(=O)OC (stereo partly drawn) | 553 | 5.1 | 80.9 | 6.6 | 53.5 | 10.5 | 84.6 | – | – |
| O=C1CC[C@@]2(O)[C@H]3Cc4ccc(O)c5c4[C@@]2(CCN3CC2CC2)[C@H]1O5 | – | – | – | – | – | – | – | – | inactive |
| CC[C@@H]1CN2CC[C@]3(C(=O)Nc4ccccc43)[C@@H]2C[C@@H]1/C(=C\OC)C(=O)OC [CORYNOXINE B] | 110 | -4.4 | 51.8 | 4.5 | 65.5 | 45.4 | 94.4 | – | – |

From ChEMBL document CHEMBL4808166, “Exploring the Chemistry of Alkaloids from Malaysian Mitragyna speciosa (Kratom) and the Role of Oxindoles on Human Opioid Receptors” (J Nat Prod, 2021)
